Laboratory results published in ChEMBL document CHEMBL4665656, “Toxicity, bioactivity, release of HS in vivo and pharmaco-kinetics of HS-donors with thiophosphamide structure” (Eur J Med Chem, 2019).

Tests used:
[1] = Induction of H2S generation assessed as Cmax at 150 uM incubated at 37 degC and pH 1.2 by fluorescence spectrophotometry; format: functional
Outline: (§1)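 Donor at 150 µM final, mixed with 200 µM sulfonyl-azide fluorescent probe in buffer/acetonitrile (1:9) at set pH. Cuvette held in a water bath at 22 °C or 37 °C, with fluorescence read three times at intervals. H2S was quantified from a Na2S standard curve (0–200 µM, probe 200 µM).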

[2] = Induction of H2S generation assessed as Cmax at 150 uM incubated at 22 degC and pH 7.4 by fluorescence spectrophotometry; format: functional; outline: as §1
[3] = Induction of H2S generation assessed as half life at 150 uM incubated at 22 degC and pH 7.4 by fluorescence spectrophotometry; format: functional; outline: as §1
[4] = tested on: HT-29; assay: Cytotoxicity in human HT-29 cells assessed as growth inhibition incubated for 24 hrs by MTT assay; format: functional, cell-based; details: HT-29, 24 h
Outline: (§2)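 Cells were grown in RPMI 1640 with 10% FBS at 37 °C and 10% CO2, seeded at 6×10^3 cells/well. Exposure was 24 h, with viability by MTT, in triplicate cultures. IC50 was reported as mean ± SD.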

[5] = Induction of H2S generation assessed as half life at 150 uM incubated at 37 degC and pH 1.2 by fluorescence spectrophotometry; format: functional; outline: as §1
[6] = Induction of H2S generation assessed as half life at 150 uM incubated at 22 degC and pH 1.2 by fluorescence spectrophotometry; format: functional; outline: as §1
[7] = Induction of H2S generation assessed as half life at 150 uM incubated at 22 degC and pH 5 by fluorescence spectrophotometry; format: functional; outline: as §1
[8] = Induction of H2S generation assessed as Cmax at 150 uM incubated at 37 degC and pH 5 by fluorescence spectrophotometry; format: functional; outline: as §1
[9] = Induction of H2S generation assessed as half life at 150 uM incubated at 37 degC and pH 8 by fluorescence spectrophotometry; format: functional; outline: as §1
[10] = tested on: HeLa; assay: Cytotoxicity in human HeLa cells assessed as growth inhibition incubated for 24 hrs by MTT assay; format: functional, cell-based; outline: as §2
[11] = Induction of H2S generation assessed as Cmax at 150 uM incubated at 22 degC and pH 1.2 by fluorescence spectrophotometry; format: functional; outline: as §1
[12] = Induction of H2S generation assessed as half life at 150 uM incubated at 37 degC and pH 5 by fluorescence spectrophotometry; format: functional; outline: as §1
[13] = Induction of H2S generation assessed as Cmax Induction of H2S generation assessed as Cmax at 150 uM incubated at 37 degC and pH 7.4 by fluorescence spectrophotometry; format: functional; outline: as §1
[14] = Induction of H2S generation assessed as half life at 150 uM incubated at 22 degC and pH 8 by fluorescence spectrophotometry; format: functional; outline: as §1
[15] = Induction of H2S generation assessed as Cmax Induction of H2S generation assessed as Cmax at 150 uM incubated at 37 degC and pH 8 by fluorescence spectrophotometry; format: functional; outline: as §1
[16] = Induction of H2S generation assessed as Cmax at 150 uM incubated at 22 degC and pH 5 by fluorescence spectrophotometry; format: functional; outline: as §1
[17] = Induction of H2S generation assessed as half life at 150 uM incubated at 37 degC and pH 7.4 by fluorescence spectrophotometry; format: functional; outline: as §1
[18] = tested on: HepG2; assay: Cytotoxicity in human HePG2 cells assessed as growth inhibition incubated for 24 hrs by MTT assay; format: functional, cell-based; details: HepG2, 24 h; outline: as §2
[19] = Induction of H2S generation assessed as Cmax at 150 uM incubated at 22 degC and pH 8 by fluorescence spectrophotometry; format: functional; outline: as §1
[20] = tested on: MCF7; assay: Cytotoxicity in human MCF-7 cells assessed as growth inhibition incubated for 24 hrs by MTT assay; format: functional, cell-based; details: MCF7, 24 h; outline: as §2
[21] = tested on: WI-38; assay: Cytotoxicity in human W138 cells assessed as growth inhibition incubated for 24 hrs by MTT assay; format: cell-based; details: WI-38, 24 h; outline: as §2
[22] = tested on: A549; assay: Cytotoxicity in human A549 cells assessed as growth inhibition incubated for 24 hrs by MTT assay; format: functional, cell-based; details: A549, 24 h; outline: as §2

Row | Compound | Cmax [1] [µM] | Cmax [2] [µM] | T1/2 [3] [min] | IC50 [4] [µM] | T1/2 [5] [min] | T1/2 [6] [min] | T1/2 [7] [min] | Cmax [8] [µM] | T1/2 [9] [min] | IC50 [10] [µM] | Cmax [11] [µM] | T1/2 [12] [min] | T1/2 [14] [min] | Cmax [15] [µM] | Cmax [16] [µM] | T1/2 [17] [min] | IC50 [18] [µM] | Cmax [19] [µM] | IC50 [20] [µM] | IC50 [21] [µM] | other results
1 | S=P1(c2ccccc2)OCC2CCCN21 (stereo not given) | 36.2 | 26.9 | 27.3 | 636 | 27.8 | 29.9 | 28.2 | 36.8 | 27.5 | 984 | 27.1 | 28.6 | 29.2 | 33.7 | 27.1 | 28.9 | 531 | 27.1 | 920 | 503 | Cmax [13]: 28.2 µM
2 | S=P1(c2ccccc2)OCCO1 | 35.7 | 27.7 | 26.6 | 882 | 25.8 | 25.4 | 25.1 | 35.7 | 25 | 679 | 28.4 | 27.9 | 26.5 | 35.7 | 27.9 | 25.9 | 804 | 27.5 | 748 | 381 | IC50 [22]: 679 µM; Cmax [13]: 29.1 µM
3 | S=P1(c2ccccc2)NCCO1 (stereo not given) | 35.6 | 29.9 | 31.9 | 539 | 31.9 | 33.8 | 32.7 | 37 | 33.6 | 930 | 30 | 32.6 | 31.3 | 35.4 | 29.9 | 32.2 | 775 | 29.7 | 798 | 759 | IC50 [22]: 622 µM; Cmax [13]: 31.1 µM
4 | O=C(O)[C@H](Cc1ccccc1)NP(O)(=S)c1ccccc1 (stereo not given in full) | 129 | 122 | 3.54 | 542 | 1.53 | 2.37 | 2.71 | 129 | 4.7 | 712 | 122 | 2.33 | 4.58 | 127 | 121 | 2.61 | 671 | 120 | 663 | 690 | IC50 [22]: 237 µM; Cmax [13]: 128 µM
5 | S=P1(c2ccccc2)NCCCN1 | 35.7 | 27.2 | 27.5 | 600 | 27.8 | 29.2 | 29.8 | 35.5 | 28.4 | 793 | 27 | 29.6 | 29 | 35.7 | 27.2 | 27.1 | 801 | 27.1 | 850 | 381 | IC50 [22]: 876 µM
6 | CSCC[C@H](NP(O)(=S)c1ccccc1)C(=O)O (stereo not given in full) | 120 | 112 | 3.32 | 826 | 2.2 | 2.68 | 3.64 | 120 | 3.55 | 919 | 114 | 2.44 | 4.26 | 118 | 113 | 2.83 | 286 | 113 | 671 | 546 | IC50 [22]: 309 µM; Cmax [13]: 120 µM
7 | S=P1(c2ccccc2)OCCCO1 | 38.4 | 24.4 | 34.6 | 991 | 34.2 | 33.5 | 35.8 | 37.4 | 35.8 | 1280 | 24.8 | 34.7 | 33 | 35.7 | 25.7 | 33 | 612 | 25.7 | 853 | 653 | IC50 [22]: 569 µM; Cmax [13]: 27.2 µM
8 | CC(C)[C@H](NP(O)(=S)c1ccccc1)C(=O)O (stereo not given in full) | 125 | 122 | 3.11 | 602 | 1.55 | 2.13 | 2.42 | 126 | 3.62 | 809 | 121 | 2.25 | 4.42 | 124 | 122 | 2.84 | 690 | 122 | 542 | 546 | IC50 [22]: 294 µM; Cmax [13]: 125 µM
9 | S=P1(c2ccccc2)NCCN1 | 35.7 | 28.4 | 30.9 | 780 | 31.2 | 32.5 | 31.1 | 35.4 | 31.6 | 968 | 28.5 | 32.9 | 30 | 34.8 | 28.4 | 31.1 | 657 | 28.3 | 713 | 958 | IC50 [22]: 641 µM; Cmax [13]: 29.9 µM
10 | C[C@H](NP(O)(=S)c1ccccc1)C(=O)O (stereo not given in full) | 110 | 102 | 3.72 | 689 | 1.67 | 2.36 | 3.32 | 106 | 3.4 | 888 | 104 | 2.23 | 4.33 | 106 | 103 | 2.75 | 858 | 103 | 832 | 351 | IC50 [22]: 346 µM; Cmax [13]: 108 µM
11 | CC(C)C[C@H](NP(O)(=S)c1ccccc1)C(=O)O (stereo not given in full) | 119 | 112 | 3.72 | 756 | 2.04 | 2.65 | 3.25 | 118 | 3.59 | 835 | 113 | 2.75 | 4.44 | 116 | 112 | 2.83 | 415 | 111 | 643 | 438 | IC50 [22]: 273 µM; Cmax [13]: 118 µM
12 | O=c1[nH]cc(F)c(=O)[nH]1 [FLUOROURACIL] | – | – | – | 146 | – | – | – | – | – | 120 | – | – | – | – | – | – | 112 | – | 136 | 202 | IC50 [22]: 104 µM
13 | O=C(O)[C@@H]1CCCN1P(O)(=S)c1ccccc1 (stereo not given in full) | 4.2 | 4 | 9.27 | 932 | 10.4 | 10.9 | 10.6 | 4.2 | 9.83 | 839 | 4 | 9.15 | 10.8 | 4.3 | 4.2 | 9.92 | 816 | 4.1 | 874 | 872 | IC50 [22]: 519 µM; Cmax [13]: 4.2 µM
14 | CC[C@H](C)[C@H](NP(O)(=S)c1ccccc1)C(=O)O (stereo not given in full) | 123 | 117 | 3.65 | 782 | 1.53 | 2.04 | 2.87 | 123 | 4.17 | 972 | 119 | 2.72 | 4.04 | 122 | 117 | 2.91 | 604 | 117 | 601 | 658 | IC50 [22]: 236 µM; Cmax [13]: 123 µM
